Experimental data published in ChEMBL document CHEMBL1130274, “Fibrinogen receptor (GPIIb-IIIa) antagonists derived from 5,6-bicyclic templates. Amidinoindoles, amidinoindazoles, and amidinobenzofurans containing the N-alpha-sulfonamide carboxylic acid function as potent platelet aggregation inhibitors” (J Med Chem, 1997).
pIC50: −log10 of the molar value.

Legend:
Type in all cases: protein-complex assay
[1] = biological target: T1, Integrin alpha-V/beta-3 (Homo sapiens, UniProt P05106+P06756); assay: Inhibition of vitronectin binding to the purified immobilized vitronectin receptor (alpha v, beta 3).
How it was run: (§1)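 Solid-phase microtiter assay. Purified integrin (GPIIb-IIIa or αvβ3) was coated at 1 μg/well overnight at 4 °C in Tris pH 7.4 buffer with CaCl2, then blocked with 35 mg/mL BSA for 2–3 h. Biotinylated fibrinogen or vitronectin (20 nM final) plus compound was incubated 3 h at room temperature. Bound ligand was detected with alkaline phosphatase anti-biotin antibody and pNPP at 405 nm.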

[2] = biological target: Integrin alpha-IIb/beta-3 (Homo sapiens, UniProt P05106+P08514); assay: Inhibitory activity of fibrinogen binding to purified immobilized glycoprotein (fibrinogen receptor).
[3] = biological target: T1, Integrin alpha-V/beta-3; assay: Inhibition of vitronectin binding to purified immobilized vitronectin receptor alpha v beta3; how it was run: as §1

Sequence of Integrin alpha-IIb/beta-3 (P05106 27-788 limits assumed): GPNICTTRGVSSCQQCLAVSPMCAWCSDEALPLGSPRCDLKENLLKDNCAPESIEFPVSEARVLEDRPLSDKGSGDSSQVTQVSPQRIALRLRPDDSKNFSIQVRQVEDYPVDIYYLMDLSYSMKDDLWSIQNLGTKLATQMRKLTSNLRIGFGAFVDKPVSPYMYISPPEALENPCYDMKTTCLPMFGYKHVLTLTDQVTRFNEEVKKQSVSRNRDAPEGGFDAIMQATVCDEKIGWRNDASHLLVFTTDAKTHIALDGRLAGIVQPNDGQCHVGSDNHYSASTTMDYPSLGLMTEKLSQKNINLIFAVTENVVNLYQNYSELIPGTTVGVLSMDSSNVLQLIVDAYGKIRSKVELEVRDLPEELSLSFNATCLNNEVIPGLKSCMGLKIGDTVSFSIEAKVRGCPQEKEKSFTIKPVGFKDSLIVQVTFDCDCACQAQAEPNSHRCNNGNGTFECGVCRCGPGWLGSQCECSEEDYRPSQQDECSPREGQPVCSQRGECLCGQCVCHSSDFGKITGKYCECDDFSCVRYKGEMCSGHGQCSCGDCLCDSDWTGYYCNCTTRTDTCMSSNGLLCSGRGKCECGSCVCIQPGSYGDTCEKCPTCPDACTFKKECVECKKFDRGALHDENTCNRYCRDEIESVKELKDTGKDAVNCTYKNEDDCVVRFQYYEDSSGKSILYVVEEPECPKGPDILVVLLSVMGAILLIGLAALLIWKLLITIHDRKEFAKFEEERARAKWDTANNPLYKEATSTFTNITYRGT
Sequence of Integrin alpha-IIb/beta-3 (P08514 32-887 limits assumed): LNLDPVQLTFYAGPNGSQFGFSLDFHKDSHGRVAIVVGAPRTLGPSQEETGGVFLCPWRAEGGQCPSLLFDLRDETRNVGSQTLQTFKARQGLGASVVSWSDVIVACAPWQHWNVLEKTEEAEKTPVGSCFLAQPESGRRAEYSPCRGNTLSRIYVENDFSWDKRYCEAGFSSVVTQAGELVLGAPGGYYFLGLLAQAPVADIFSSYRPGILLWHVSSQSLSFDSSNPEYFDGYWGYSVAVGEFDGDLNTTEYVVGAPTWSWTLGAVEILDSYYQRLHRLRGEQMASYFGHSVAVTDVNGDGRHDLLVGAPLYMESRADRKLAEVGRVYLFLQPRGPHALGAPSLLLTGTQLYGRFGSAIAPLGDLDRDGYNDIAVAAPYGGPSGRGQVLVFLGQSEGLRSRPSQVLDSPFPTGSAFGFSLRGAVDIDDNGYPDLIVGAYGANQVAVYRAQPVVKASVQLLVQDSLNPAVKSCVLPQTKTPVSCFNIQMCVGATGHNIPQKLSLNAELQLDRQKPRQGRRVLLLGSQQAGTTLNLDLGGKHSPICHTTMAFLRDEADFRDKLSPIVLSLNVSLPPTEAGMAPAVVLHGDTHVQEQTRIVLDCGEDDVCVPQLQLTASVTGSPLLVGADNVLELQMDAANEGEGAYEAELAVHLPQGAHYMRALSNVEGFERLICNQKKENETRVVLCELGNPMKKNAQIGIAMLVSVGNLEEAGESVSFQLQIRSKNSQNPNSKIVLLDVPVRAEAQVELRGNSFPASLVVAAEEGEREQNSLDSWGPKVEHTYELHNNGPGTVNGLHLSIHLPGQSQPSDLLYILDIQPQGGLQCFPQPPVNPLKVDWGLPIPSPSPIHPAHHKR
Sequence of Integrin alpha-IIb/beta-3 (P08514 891-1039 limits assumed): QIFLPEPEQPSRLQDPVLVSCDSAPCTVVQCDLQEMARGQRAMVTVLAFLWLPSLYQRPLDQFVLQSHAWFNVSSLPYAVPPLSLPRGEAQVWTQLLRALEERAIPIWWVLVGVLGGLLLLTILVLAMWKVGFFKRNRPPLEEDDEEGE
T1 sequence (P05106 27-788 limits assumed): as the sequence (P05106 27-788 limits assumed) above
T1 sequence (P06756 31-889 limits assumed): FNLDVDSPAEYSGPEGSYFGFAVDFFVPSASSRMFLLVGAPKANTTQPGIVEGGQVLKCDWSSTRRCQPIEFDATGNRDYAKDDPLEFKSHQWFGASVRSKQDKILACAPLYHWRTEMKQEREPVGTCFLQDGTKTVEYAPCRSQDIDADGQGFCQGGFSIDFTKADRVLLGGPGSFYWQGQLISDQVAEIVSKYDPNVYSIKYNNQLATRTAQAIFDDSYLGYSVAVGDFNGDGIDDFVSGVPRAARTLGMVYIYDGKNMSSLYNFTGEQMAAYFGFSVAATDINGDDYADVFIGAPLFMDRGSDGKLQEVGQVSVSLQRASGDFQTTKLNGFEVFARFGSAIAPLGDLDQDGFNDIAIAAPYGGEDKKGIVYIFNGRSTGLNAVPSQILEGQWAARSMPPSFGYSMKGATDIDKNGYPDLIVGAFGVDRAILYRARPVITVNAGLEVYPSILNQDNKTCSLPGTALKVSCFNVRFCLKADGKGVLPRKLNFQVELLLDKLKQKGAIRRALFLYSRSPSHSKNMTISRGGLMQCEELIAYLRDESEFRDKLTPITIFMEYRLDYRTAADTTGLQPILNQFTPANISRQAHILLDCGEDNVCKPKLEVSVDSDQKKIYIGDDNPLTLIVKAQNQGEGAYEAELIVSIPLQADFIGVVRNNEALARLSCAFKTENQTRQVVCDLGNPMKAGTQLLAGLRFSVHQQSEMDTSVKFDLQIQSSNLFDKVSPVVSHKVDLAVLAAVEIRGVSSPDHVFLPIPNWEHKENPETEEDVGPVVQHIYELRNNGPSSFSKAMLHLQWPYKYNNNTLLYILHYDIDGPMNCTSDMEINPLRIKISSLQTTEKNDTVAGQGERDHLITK
T1 sequence (P06756 891-1048 limits assumed): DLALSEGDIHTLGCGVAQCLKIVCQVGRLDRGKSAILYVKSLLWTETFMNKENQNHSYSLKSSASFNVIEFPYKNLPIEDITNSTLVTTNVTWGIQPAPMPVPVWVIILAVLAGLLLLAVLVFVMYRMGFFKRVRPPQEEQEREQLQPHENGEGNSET

pIC50 [1]	pIC50 [2]	pIC50 [3]	SMILES
< 4.00	8.74		N=C(N)c1ccc2oc(C(=O)NCCC(=O)NC[C@H](NS(=O)(=O)c3ccccc3)C(=O)O)cc2c1
< 4.00	7.40		C#CC(CC(=O)O)NC(=O)CCNC(=O)c1cc2cc(C(=N)N)ccc2o1 (stereo not given)
< 4.00	8.70		N=C(N)c1ccc2oc(C(=O)NCCC(=O)NC[C@H](NS(=O)(=O)c3ccc(I)cc3)C(=O)O)cc2c1
	5.00		N=C(N)c1ccc2[nH]c(C(=O)NC(CC(=O)NC(CC(=O)O)c3ccccc3)C(F)(F)F)cc2c1 (stereo not given)
	6.00		N=C(N)c1ccc2[nH]c(C(=O)NCCC(=O)NC(CC(=O)O)c3ccccc3)cc2c1 (stereo not given)
4.22	6.82		N=C(N)c1ccc2oc(C(=O)NCCC(=O)NC(CC(=O)O)c3ccccc3)cc2c1 (stereo not given)
	5.00		N=C(N)c1ccc2[nH]c(C(=O)NCC(=O)NC(CC(=O)O)c3ccccc3)cc2c1 (stereo not given)
	7.40		COc1ccc(C(CC(=O)O)NC(=O)CCNC(=O)c2cc3cc(C(=N)N)ccc3o2)cc1OC (stereo not given)
< 4.00	6.90		N=C(N)c1ccc2oc(C(=O)NCCC(=O)NC(CC(=O)O)c3cc(F)ccc3F)cc2c1 (stereo not given)
	5.22		N=C(N)c1ccc2[nH]c(C(=O)N3CCC(C(=O)NC(CC(=O)O)c4ccccc4)CC3)cc2c1 (stereo not given)
< 4.00	7.70		N=C(N)c1ccc2oc(C(=O)NCCC(=O)NCCC(=O)O)cc2c1
< 4.00	7.40		N=C(N)c1ccc2oc(C(=O)NCCC(=O)NC(CC(=O)O)C(F)(F)F)cc2c1 (stereo not given)
< 4.00	7.00		N=C(N)c1ccc2oc(C(=O)NCCC(=O)NC(CC(=O)O)c3cc(F)cc(F)c3)cc2c1 (stereo not given)
< 4.00	6.82		CN(CCC(=O)NC(CC(=O)O)c1ccccc1)C(=O)c1cc2cc(C(=N)N)ccc2o1 (stereo not given)
< 4.00	8.70		CCCCS(=O)(=O)N[C@@H](CNC(=O)CCNC(=O)c1cc2cc(C(=N)N)ccc2o1)C(=O)O
< 4.00	8.70		CN(C)c1cccc2c(S(=O)(=O)N[C@@H](CNC(=O)CCNC(=O)c3cc4cc(C(=N)N)ccc4o3)C(=O)O)cccc12

pIC50 [1]	pIC50 [2]	pIC50 [3]	SMILES
	4.30		N=C(N)c1ccc2[nH]c(C(=O)Nc3cccc(C(=O)NC(CC(=O)O)c4ccccc4)c3)cc2c1 (stereo not given)
	6.00		N=C(N)c1ccc2oc(C(=O)N3CCC[C@@H]3C(=O)NC(CC(=O)O)c3ccccc3)cc2c1 (stereo not given in full)
< 4.00	7.40		N=C(N)c1ccc2oc(C(=O)NCCC(=O)NC[C@H](N)C(=O)O)cc2c1
4.00	7.40		N=C(N)c1ccc2oc(C(=O)NCCC(=O)NC(CC(=O)O)c3cccnc3)cc2c1 (stereo not given)
	6.30		N=C(N)c1ccc2oc(C(=O)N3Cc4ccccc4CC3C(=O)NC(CC(=O)O)c3ccccc3)cc2c1 (stereo not given)
	< 4.00		CC(C)(NC(=O)c1cc2cc(C(=N)N)ccc2[nH]1)C(=O)NC(CC(=O)O)c1ccccc1 (stereo not given)
< 4.00	6.70		N=C(N)c1ccc2oc(C(=O)NCCC(=O)NC(CC(=O)O)c3ccc(F)c(F)c3)cc2c1 (stereo not given)
	5.00		CN(CC(=O)NC(CC(=O)O)c1ccccc1)C(=O)c1cc2cc(C(=N)N)ccc2[nH]1 (stereo not given)
	6.52		N=C(N)c1ccc2oc(C(=O)NCC(=O)NC(CC(=O)O)c3ccccc3)cc2c1 (stereo not given)
3.90	5.60		CC(CC(=O)NC(CC(=O)O)c1ccccc1)NC(=O)c1cc2cc(C(=N)N)ccc2[nH]1 (stereo not given)
	7.70	< 4.00	CN(CCC(=O)NC(CC(=O)O)c1ccccc1)C(=O)c1cc2cc(C(=N)N)ccc2[nH]1 (stereo not given)
	6.40		N=C(N)c1ccc2oc(C(=O)N3CCCC(C(=O)NC(CC(=O)O)c4ccccc4)C3)cc2c1 (stereo not given)
< 4.00	8.70		CCCCS(=O)(=O)NC(CNC(=O)CCNC(=O)c1c[nH]c2cc(C(=N)N)ccc12)C(=O)O (stereo not given)
< 4.00	8.70		CCCCS(=O)(=O)NC(CNC(=O)CCNC(=O)c1[nH]nc2cc(C(=N)N)ccc12)C(=O)O (stereo not given)
< 4.00	7.70		CC(CC(=O)NC(CC(=O)O)c1ccccc1)NC(=O)c1cc2cc(C(=N)N)ccc2o1 (stereo not given)
